High-throughput results: PubChem, The Scripps Research Institute Molecular Screening Center
A selection: hits, their analogues and other compounds. The true share with any hit is near 2.8%.
pPAFAH inh: pPAFAH (human) enzyme inhibition | inhibition, % at 3.39 µM | recombinant pPAFAH, FP-rhodamine probe fluorescence polarization | 330,000 tested, 1.5% active | Q13093;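 active = inhibition above the mean inhibition across the screen plus 3 SD, cut at about 25% in these data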;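 note: inhibitors block binding of the rhodamine activity-based probe so polarization drops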
ARFGAP1 inh: inhibits rat ARF GTPase activating protein 1; Arfgap1-stimulated ARF1 GTP hydrolysis, GDP FP detection; inhibition, % at 16.5 µM; 360,000 tested, 0.26% active; AID 651572;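 active = inhibition above a per-plate limit, mean inhibition of low control wells plus 3 SD, cut at about 25% in these data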
Target sequence (Q62848 1-136 limits assumed): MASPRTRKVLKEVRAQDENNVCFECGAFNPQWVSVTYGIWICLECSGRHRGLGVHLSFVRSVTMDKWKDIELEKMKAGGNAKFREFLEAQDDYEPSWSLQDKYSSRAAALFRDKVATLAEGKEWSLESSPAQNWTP
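Material: rat Arfgap1 GAP domain (His6, aa 1-136), purified enzyme. Also added: human ARF1(Δ1-17)-GTP substrate. Compound dosing: 16.5 µM single point, 1.26% DMSO. Timing: enzyme reaction 120 min at 25 °C after 20 min preincubation. Signal: GDP detection by fluorescence polarization. Read-out basis: percent inhibition of GAP-stimulated GDP formation, scaled between DMSO and no-Arfgap1 medians.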
PAFAH2 FP inh: inhibitors of human PAFAH2. inhibition, % at 3.39 µM. 340,000 tested, 0.99% active. AID 492956. Q99487. recombinant PAFAH2, FP-rhodamine activity probe, fluorescence polarization;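 active = inhibition above the mean over all tested compounds plus 3 SD, cut at about 30% in these data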;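 note: inhibitors block probe labeling of enzyme so polarization drops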
PAFAH1B3 inh: inhibitors of human PAFAH1B3; AID 492972; 340,000 tested, 0.28% active; inhibition, % at 3.39 µM; recombinant PAFAH1B3, FP-rhodamine probe, fluorescence polarization; Q15102;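 active = inhibition above the screen-wide average of all tested compounds plus 3 SD, cut at about 25% in these data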
ASAP1 GAP inh: inhibitors of human ASAP1 ArfGAP activity. Q9ULH1. ASAP1-stimulated ARF1 GTP hydrolysis, GDP FP detection. inhibition, % at 16.5 µM. 360,000 tested, 0.19% active. AID 624377; in the data active = inhibition above about 25%
PAFAH1B2 inh: inhibitors of human PAFAH1B2 | P68402 | recombinant PAFAH1B2, FP-rhodamine activity probe, fluorescence polarization | inhibition, % at 3.39 µM | 340,000 tested, 1.2% active;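 active = inhibition above the mean of all tested compounds plus 3 SD, cut at about 24% in these data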
PAFAH1B3 conf FP: PAFAH1B3 (human) inhibition, confirmed. shares compounds with PAFAH1B3 inh. recombinant PAFAH1B3, FP-Rh activity-based probe, fluorescence polarization. inhibition, % at 3.39 µM. 390 tested, 30% active;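 active = average inhibition over triplicate runs above the hit cutoff set in the earlier primary screen, cut at about 25% in these data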
ASAP1 GAP conf: ASAP1 inhibition confirmed | inhibition, % at 16.5 µM | shares compounds with ASAP1 GAP inh | ASAP1-stimulated Arf1 GTPase, GDP fluorescence polarization | 620 tested, 37% active;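 active = mean inhibition over triplicates exceeds the hit threshold derived for the earlier primary screening run, cut at about 25% in these data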
ARFGAP1 inh conf: confirmation of rat ARFGAP1 inhibitors; inhibition, % at 16.5 µM; ARFGAP1-stimulated ARF1 GTP hydrolysis, GDP tracer FP; AID 651608; 890 tested, 30% active; shares compounds with ARFGAP1 inh;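 active = average inhibition over triplicates above the hit cutoff set in the earlier primary screen, cut at about 25% in these data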
Target sequence (Q62848 whole entry, looked up): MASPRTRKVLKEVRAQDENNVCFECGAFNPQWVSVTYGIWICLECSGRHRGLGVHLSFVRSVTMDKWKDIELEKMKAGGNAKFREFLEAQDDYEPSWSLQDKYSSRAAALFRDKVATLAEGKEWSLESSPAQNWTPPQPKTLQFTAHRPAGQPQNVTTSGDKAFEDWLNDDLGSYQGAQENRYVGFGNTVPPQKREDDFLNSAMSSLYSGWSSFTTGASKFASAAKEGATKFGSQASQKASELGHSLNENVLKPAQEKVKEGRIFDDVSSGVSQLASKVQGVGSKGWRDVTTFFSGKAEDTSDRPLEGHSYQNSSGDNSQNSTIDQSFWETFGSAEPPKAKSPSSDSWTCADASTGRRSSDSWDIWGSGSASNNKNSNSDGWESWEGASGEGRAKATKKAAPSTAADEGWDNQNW
A number is an active result; 0 = inactive; - = no result shown; ! = not active in a repeat.

SMILES	pPAFAH inh	ARFGAP1 inh	PAFAH2 FP inh	PAFAH1B3 inh	ASAP1 GAP inh	PAFAH1B2 inh	PAFAH1B3 conf FP	others
C=CCn1c(N)c(C(=O)NCC2CCCO2)c2nc3ccccc3nc21 (centres undefined)	0	0	0	26.4	0	0	0
Cn1c(=O)c2cc(NCc3ccccc3)nnc2n(C)c1=O	0	27.8	0	66.0	43.7	0	0	ASAP1 GAP conf=0;ARFGAP1 inh conf=0
CC1CCCCN1C(=O)COC(=O)c1cc([N+](=O)[O-])ccc1N1CCOCC1 (centres undefined)	0	0	0	0	29.4	0	-	ASAP1 GAP conf=0
Nc1cnccc1C(=O)O	0	0	0	27.9	0	0	0
C=CCn1c(-c2cccn(Cc3cccc(Cl)c3)c2=O)n[nH]c1=S	0	0	0	0	0	0	-
Cc1ccc(S(=O)(=O)N2C[C@H]3N(C(=O)OC(C)C)N(C(=O)OC(C)C)C[C@H](OC(=O)NC4CCCC4)[C@@]3(O)C2)cc1	-	0	-	-	0	-	-
COc1cc(CCNC2=CC(=O)c3ncccc3C2=O)ccc1O	-	0	0	34.9	0	0	0
S=C(NCCc1ccccc1)NC1CCCCCC1	0	0	0	0	0	0	-
CCOC(=O)C1CCN(c2nc(N)c3c(N)nc(SCC(=O)O)cc3c2C#N)CC1	-	38.5	0	36.9	40.7	0	0	ASAP1 GAP conf=25.2
COc1ccc(-c2sc3ccc(N4CCOCC4)cc3c2C#CC(C)(C)O)cc1	0	0	0	0	0	0	-
Nc1cc(C(=O)OCC(=O)NC(c2ccccc2)c2ccccc2)ccc1Cl	0	0	0	0	0	0	-
C[C@H](O)[C@@H]1CN2CCc3c([nH]c4c(-c5ccccc5)cccc34)[C@@H]2C[C@@H]1N(C)C(=O)Nc1ccccc1	-	0	-	-	0	-	-
O=C(NCc1ccco1)c1cccc(Nc2nc3ccc(Br)cc3[nH]2)c1	0	0	0	32.0	0	0	0
O=c1[nH]c(Nc2ccc(F)cc2)cc2ccccc12	0	42.8	0	56.3	36.6	0	0	ASAP1 GAP conf=32.2
CS/C(=N\S(=O)(=O)c1cccs1)NC(=O)CSc1nc2ccccc2s1	0	0	0	31!	0	0	0
COc1ccc(NS(=O)(=O)c2ccc(NS(=O)(=O)c3cccc(C(=O)O)c3)cc2)cc1	0	0	0	0	0	0	-
CC(=O)Nc1ccc(S(=O)(=O)/N=C2\C(=O)c3ccccc3C([O-])=C2n2cc[n+](-c3ccccn3)c2)cc1	0	0	0	38	0	0	0
O=C(CCS(=O)(=O)Cc1ccccc1)N1CCN(c2ccccc2)CC1	0	0	0	0	0	0	-
O=[N+]([O-])c1ccc(O)c(-c2nn[nH]n2)c1	0	0	0	28	0	0	26
COc1cc2c(cc1OC)CN(C(=O)/C=C/c1cc(OC)c(OC)c(OC)c1)CC2	0	0	0	30	0	0	0
CCNC(=O)C(=O)NCC(c1cccs1)S(=O)(=O)c1ccc(C)cc1 (centres undefined)	0	0	0	0	0	0	-
CN(C)c1ccc(C(=O)N2CCC2(C)C(=O)O)cc1 (centres undefined)	-	0	-	-	0	-	-
Cc1[nH]c2ccccc2c1/C=N/Nc1nc(N2CCCCC2)nc(N2CCCCC2)n1	0	0	0	25.6	0	0	0
COC(=O)c1ccccc1NC1=C/C(=N\S(=O)(=O)c2cccs2)c2ccccc2C1=O	0	0	0	55.0	35.4	0	51.6	ASAP1 GAP conf=0
COc1cc(NS(=O)(=O)c2ccc(NC(=S)NC(=O)/C=C/c3ccco3)cc2)ncn1	-	0	0	29.5	0	0	0
SMILES	pPAFAH inh	ARFGAP1 inh	PAFAH2 FP inh	PAFAH1B3 inh	ASAP1 GAP inh	PAFAH1B2 inh	PAFAH1B3 conf FP	others
CCc1ccc(OCC(=O)Nc2cc(S(=O)(=O)CC)ccc2O)cc1	0	0	0	0	0	0	-
S=C1Cc2ccccc2C(c2ccc(Cl)cc2)N1 (centres undefined)	0	0	0	0	0	0	-
O=C(NC1=C(NC2CCS(=O)(=O)C2)C(=O)c2ccccc2C1=O)c1ccccc1 (centres undefined)	0	0	0	66.2	0	0	36.2
Cc1ccc(S(=O)(=O)N2CCOCC2)cc1NC(=O)Cn1c(=O)ccn(Cc2ccccc2)c1=O	-	0	0	0	0	0	-
O=c1[nH]c(C2CCN(S(=O)(=O)c3ccccc3C(F)(F)F)CC2)nc2c1nnn2Cc1ccccc1	0	0	0	0	0	0	-
CCOC(=O)c1c(C)[nH]c(C)c1C(=O)COC(=O)c1ccc([N+](=O)[O-])s1	0	0	0	45.5	0	0	0
Cc1cccc2c1NC(=O)C2=O	-	0	0	36.3	0	0	0
CC(NC1=CC(=O)c2cccnc2C1=O)C(O)c1ccccc1 (centres undefined)	-	27.3	0	56.3	0	0	42.6	ARFGAP1 inh conf=0
Cc1cc(C)nc(N2CCC(C(=O)Nc3ccc(Oc4ccccc4)cc3)CC2)n1	0	0	0	108.4	0	0	0
Cc1cc(C)n(-c2ccc(C(=O)OCc3ccccc3)cc2)n1	0	0	0	0	0	0	-
O=C(COC(=O)c1ccc(O)cc1O)NC1CCS(=O)(=O)C1 (centres undefined)	0	0	0	0	0	0	-
CC(C)(C)c1nnc2sc(SCC(=O)c3ccc(Cl)cc3)nn2c1=O	0	-	0	26.8	-	0	0
CCN(CC)c1ccc(C=C2C(=O)OC3(CCCCC3)OC2=O)cc1	0	0	0	0	0	0	-
C=CCn1c(NC(=O)c2ccc(Br)o2)c(S(=O)(=O)c2ccccc2)c2nc3ccccc3nc21	0	0	0	53	0	0	0
O=C(COC(=O)Cc1cccs1)Nc1cc(S(=O)(=O)N2CCOCC2)ccc1Cl	0	0	0	0	0	0	-
O=C(O/N=C1/CCCc2occc21)c1ccc(F)cc1	0	0	0	0	0	0	-
COC(=O)c1cc2c(n1S(=O)(=O)c1ccc(C)cc1)C(=O)C(=O)c1[nH]cc(C(=O)OCc3ccccc3)c1-2	-	-	0	39	-	0	34
COc1cc(NCCCCCCN)c2ncccc2c1OC	-	0	0	56.7	0	0	0
Cc1cccc(NC(=O)CN2C(=O)N/C(=C\c3ccc(-c4cccc(C(=O)O)c4)o3)C2=O)c1	0	0	0	81	0	0	76
COc1cc(C(=O)c2nccc3cc(OC)c(OC)cc23)c([N+](=O)[O-])cc1OC	0	0	0	40	0	0	0
CCOC(=O)c1c(C)oc2c1c(C=NCCO)c(O)c1ccccc12	-	0	0	29.9	0	0	0
Cc1ccc(C(C)C)c(OCc2ccc(C(=O)N/N=C/c3ccc(O)cc3O)cc2)c1	0	30.0	0	41.9	0	0	25.9	ARFGAP1 inh conf=31.7
COP(=O)(OC)OC(C(=O)c1ccccc1)c1ccc(Cl)cc1 (centres undefined)	-	0	-	-	0	-	-
COc1ccc(NC(=O)CC2SC(N3CCOCC3)=NC2=O)cc1OC (centres undefined)	0	0	0	0	0	0	-
